# The list is not random: actives were taken first. Their share in the collection is about 2.4%.
# LMPTP inh – LMPTP (human) inhibition; P24666; recombinant LMPTP-A, OMFP fluorogenic substrate, fluorescence intensity; actives 0.22% (n = 360,000); AID 651560; inhibition, % at 20 µM;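 active = compounds that cut the enzyme signal by at least half of the control window in the single-dose screen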;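 note: plate controls were DMSO wells with enzyme plus substrate for no effect and substrate without enzyme for full effect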
# Target sequence (P24666 whole entry, looked up): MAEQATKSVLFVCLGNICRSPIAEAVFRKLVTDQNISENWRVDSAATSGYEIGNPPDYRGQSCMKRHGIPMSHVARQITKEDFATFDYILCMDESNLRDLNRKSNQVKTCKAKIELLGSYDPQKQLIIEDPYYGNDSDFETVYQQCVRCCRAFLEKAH
#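 Test system – LMPTP-A phosphatase enzyme · Quantity – 0.625 nM LMPTP-A final · Reagent – OMFP substrate, 400 µM final · Dosing – one test concentration per compound, 20 µM, with 3% DMSO overall · Timing – 50 min enzyme reaction at room temperature, protected from light · Detection – fluorescence intensity · Controls – substrate-only low control, DMSO enzyme-plus-substrate high control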
# DNMT1 inh – DNMT1 (human) enzyme inhibition; inhibition (reported as % activation of signal), % at 10 µM; actives 0.83% (n = 360,000); P26358; DNMT1 molecular beacon, Hinp1I cleavage, fluorescence; in the data active = inhibition above about 50%
# STEP block – blocks human striatal-enriched tyrosine phosphatase | P54829 | recombinant STEP, OMFP fluorogenic substrate, fluorescence | inhibition, % at 20 µM | actives 0.25% (n = 360,000) | AID 588621;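 active = inhibition at 20 µM, scaled per plate between control wells, above about 37%, limit read from the data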;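 note: 0% = DMSO with enzyme and substrate and 100% = substrate only without enzyme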
#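 Material: STEP (striatal-enriched tyrosine phosphatase) enzyme, cell-free; Compound dosing: 20 µM single dose in 1% DMSO; Technique: fluorescence read at 480 nm ex / 540 nm em; Times: reaction 20 min, ambient temperature; Medium: 50 mM Bis-Tris pH 6.0 with 2.5 mM DTT and 0.005% Tween 20; Also added: OMFP at 25 µM.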
# Scp-1 inhibitor – blocks human Scp-1 phosphatase activity; inhibition, % at 20 µM; Q9GZU7; Recombinant Scp1, phosphopeptide, malachite green phosphate absorbance; actives 0.88% (n = 340,000);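 active = inhibition above about 50% at 20 µM, limit read from the data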;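 note: plate controls were DMSO wells with enzyme for no effect and wells lacking enzyme for full effect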
# Target sequence (Q9GZU7 76-261 limits assumed): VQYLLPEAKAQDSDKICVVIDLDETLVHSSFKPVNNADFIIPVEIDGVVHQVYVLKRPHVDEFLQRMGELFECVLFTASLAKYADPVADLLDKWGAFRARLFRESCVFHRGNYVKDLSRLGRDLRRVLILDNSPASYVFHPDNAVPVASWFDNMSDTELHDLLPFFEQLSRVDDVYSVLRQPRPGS
#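 Test system: SCP-1 phosphatase catalytic domain, residues 76-261; measured by: colorimetric phosphate reagent with accelerator and stabiliser, absorbance at 630 nm; timing: enzyme reaction 45 min at room temperature, colour 5 min, stabilisation 30 min; also added: Phosphorylated 17-residue peptide substrate; compound dosing: one concentration, 20 µM, with 1.0% DMSO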
# NadD block – inhibitors of Staphylococcus aureus NadD; purified NadD enzyme, colorimetric absorbance read-out; actives 0.78% (n = 360,000); AID 602399; inhibition, % at 20 µM; in the data active = inhibition above about 26%
# SUMO1-SIM PPI – alters human SUMO1 binding to SIM partners | P63165 | SUMO1 binding to a labelled peptide, TR-FRET, 1 h | inhibition, % at 20 µM | actives 0.33% (n = 360,000) | AID 602429; in the data active = inhibition above about 37%
# Target sequence (P63165 whole entry, looked up): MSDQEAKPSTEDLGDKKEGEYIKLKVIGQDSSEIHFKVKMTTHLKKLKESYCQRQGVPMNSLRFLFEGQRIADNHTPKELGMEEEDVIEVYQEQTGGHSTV
# NadD inh conf – NadD (S. aureus) inhibition, single concentration confirmation; shares compounds with NadD block; purified S. aureus NadD, colorimetric enzyme assay; inhibition, % at 20 µM; actives 13% (n = 2,000); AID 624309; in the data active = inhibition mostly above about 42%, no sharp cut-off; inactive = mostly below about 42%
# An asterisk follows results filed as active; · = no result given.
SMILES,LMPTP inh,DNMT1 inh,STEP block,Scp-1 inhibitor,NadD block,SUMO1-SIM PPI,NadD inh conf
S=C(Nc1ccc(N2CCOCC2)cc1)Nc1ccc2nc(-c3ccco3)c(-c3ccco3)nc2c1,12.0,-7.5,-10.1,3.5,42.1*,26.0,1.8
C=C(C)C1CC=C(C)/C(=N\NC(=O)CNc2cccc3ccccc23)C1 (stereo unspecified),0.8,-34.0,-4.4,-1.1,36.7*,1.9,1.1
O=C(O)c1ccc2c(=O)n(-c3ccc(F)cc3)c(=S)[nH]c2c1,-0.4,0.3,10.0,-4.1,-1.2,0.2,·
Cc1ccsc1C1C(C#N)=C(N)OC2=C1C(=O)CCC2 (stereo unspecified),1.3,-1.2,1.8,-0.7,5.1,-2.3,·
Cc1cccc(Nc2nnc(SC/C(O)=C(\C#N)c3nc4ccccc4[nH]3)s2)c1,1.3,-18.4,-3.4,-4.4,32.0*,18.7,37.5
COc1ccc(/C=c2/sc3n(c2=O)C(c2ccccc2OC)C2=C(N=3)c3ccccc3CC2)cc1O (stereo unspecified),4.0,-24.8,-1.4,5.0,52.6*,-7.3,26.9
COc1cc(/C=c2\sc3n(c2=O)C(c2ccccc2)C(c2ccccc2)=NN=3)ccc1O (stereo unspecified),0.7,-11.7,7.1,-7.9,28.6*,-11.8,50.9*
O=C(Nc1nnc(SCc2ccc(F)cc2)s1)C1Cc2ccccc2CN1C(=O)c1ccco1 (stereo unspecified),2.8,21.5,-0.6,-4.3,60.3*,9.9,52.1*
FC(F)(F)c1cc(-c2ccco2)nc(NCc2ccco2)n1,1.3,5.2,-1.4,-5.0,34.0*,3.0,39.8
Oc1ccc(C[C@H]2CNC(=S)N2CC2CCCN2C[C@H](Cc2ccc(O)cc2)N2C[C@H](Cc3ccccc3)N(CC3CCCCCC3)C2=S)cc1 (stereo partly specified),2.2,-14.0,3.4,44.5,44.6*,3.0,31.3
CCOc1ccccc1-n1c(SCC(=O)N2CCCc3ccccc32)nnc1-c1cccnc1,-0.3,2.6,16.9,-6.5,-2.9,4.1,·
CC(C)C[C@@H](CN)NC(=O)c1nc[nH]c1C(=O)N[C@@H](C)C(=O)CNC[C@H](CC(C)C)NC(=O)c1nc[nH]c1C(=O)N[C@@H](Cc1ccccc1)C(=O)O,-2.5,-1.3,-0.4,-8.0,31.9*,26.0,45.7
O=C(Cc1ccc(F)cc1)NCC1CCCO1 (stereo unspecified),1.1,-0.7,-1.6,8.6,-0.9,2.9,·
C/C(CCc1ccc2c(c1)OCO2)=N\N=C1\NC(=O)CC(C(=O)Nc2ccc(C(=O)O)cc2)S1 (stereo unspecified),0.4,0.5,4.2,32.2,-5.9,-2.2,·
CC(C)Cc1nnc(NC(=O)c2cc3c(s2)CCC3)s1,-0.2,11.5,-0.1,5.8,8.7,0.7,·
Cc1ccc(-c2cc(C(=O)N/N=C/c3ccc([N+](=O)[O-])o3)c3ccccc3n2)o1,6.4,23.1,7.8,34.9,31.9*,-7.2,8.4
O=C(CSc1ccc(Br)c2cccc(Cl)c12)Nc1ccc(S(=O)(=O)Nc2nccs2)cc1,3.9,-3.0,0.5,-4.5,70.5*,14.9,30.7*
COc1cc(OC)nc(Nc2nc(C(N)CCc3ccccc3)cs2)n1 (stereo unspecified),-0.5,-2.9,0.9,·,-0.8,-22.4,·
COc1ccc(Cn2c(C)c(C)c(C#N)c2NC(=O)Nc2ccccc2)cc1,-0.1,2.2,-1.1,6.3,1.1,-1.5,·
O=C(NNC(=O)c1cc(-c2ccc(Cl)cc2)nc2ccccc12)c1csc(N2CCOCC2)n1,1.8,-1.8,-0.9,3.6,31.1*,4.8,37.3*
CCCn1cc(CN2CCCC(CNC(=O)c3ccc(F)cc3)C2)c(C)n1 (stereo unspecified),0.3,1.8,-5.0,-1.4,-7.7,4.0,·
Clc1ccc2nc(-c3ccco3)c(Cc3ccsc3)n2c1,25.2,31.5,0.8,·,33.6*,8.5,17.5
COC(=O)C1=C(C)NC(=O)/C1=C\c1cc(C)n(-c2ccc(F)cc2)c1C,-0.8,-23.1,-2.8,-5.0,6.0,-4.2,·
CC(C)c1ccc(OCC(=O)NNC(=S)NC(=O)c2cccs2)c(Br)c1,-1.6,2.6,6.0,0.0,25.4*,6.7,9.6
CCCCn1c(NC(=O)c2ccccc2)c(C#N)c2nc3ccccc3nc21,16.1,76.3*,1.8,-5.2,32.9*,42.2*,42.7
SMILES,LMPTP inh,DNMT1 inh,STEP block,Scp-1 inhibitor,NadD block,SUMO1-SIM PPI,NadD inh conf
Cc1ccc(N2CC(C(=O)Nc3nnc(SCCC4OCCO4)s3)CC2=O)cc1C (stereo unspecified),1.3,-1.6,2.5,4.6,14.4,13.7,·
O=[N+]([O-])c1ccc(Nc2nc(N/N=C\c3ccc4c(c3)OCO4)nc(N3CCCCC3)n2)cc1,2.6,-3.3,-0.1,-2.9,45.3*,-1.9,19.9
Nc1nonc1-n1nnc(C(=O)N/N=C\c2cccc(Cl)c2)c1CN1CCOCC1,-1.1,-1.2,-1.0,0.7,-1.5,-13.2,·
Cc1cc2nc(-c3ccco3)c(Cc3ccccc3C(F)(F)F)n2c(C)c1Br,2.4,·,·,·,41.5*,12.3,28.1
COc1ccc(S(=O)(=O)N2CCCCC2c2cc(C(=O)NCc3ccccc3)no2)cc1 (stereo unspecified),2.5,-0.9,-2.2,·,-2.9,3.4,·
COCC(=O)Nc1ccc2c(c1)[C@@H]1C[C@H](CC(=O)NCc3ccccc3)O[C@@H](CO)[C@@H]1O2,-1.7,1.8,1.8,·,-1.3,-2.7,·
Cc1cccc(N2CC(C(=O)Nc3nnc(SCC(=O)Nc4cc(C)on4)s3)CC2=O)c1 (stereo unspecified),-1.6,23.9,5.6,-3.7,74.4*,-0.7,0.4
O=C(CCNc1ccc(F)cc1)c1cc2ccccc2o1,0.3,-0.8,3.6,-5.2,-4.5,-7.9,·
Nc1nonc1-n1nnc(C(=O)N/N=C/C=C/c2ccccc2)c1CSC1=NCCS1,2.3,-13.6,2.9,-3.3,32.1*,-24.2,25.7
O=C(Cn1ncc(Cl)c(Cl)c1=O)Nc1ccc2c(c1)OCO2,10.0,47.2,-0.8,-0.1,25.9,1.1,·
NC(=O)[C@H]1CC2(CC(c3cccc(NC(=O)COc4ccc(Cl)cc4)c3)=NO2)CN1C(=O)CC(c1ccccc1)c1ccccc1 (stereo partly specified),3.0,-29.2,-3.7,-6.2,37.4*,6.9,50.1*
COc1ccc([C@@H]2[C@@H]3C(=O)N(C(C)(C)C)C(=O)[C@@H]3[C@]3(Cc4ccccc4)C(=O)N(c4cccc(C)c4)C(=O)N23)cc1,-0.5,-5.0,-1.1,-14.5,1.2,5.2,·
CCOc1cc2[nH]c(=O)n(CCCCCC(=O)NC3CCCC3)c(=O)c2cc1OCC,0.4,0.0,-3.3,-0.9,0.6,3.6,·
O=[N+]([O-])c1ccc(N2CCN(Cc3ccncc3)CC2)cc1,0.7,-10.5,0.7,23.1,2.1,-28.2,·
CCCCn1c(N)c(N(CCOC)C(=O)CSc2nnc(-c3ccncc3)n2CCC)c(=O)[nH]c1=O,-0.6,4.8,1.5,-9.0,-0.1,2.7,·
Cc1cc(C)c2nc(NNC(=O)c3cc(=O)c4ccccc4o3)sc2c1,2.5,-23.0,2.0,3.5,58.7*,-5.0,62.2*

# Source: PubChem
